hERG protect: hERG (human) protection from proarrhythmic block | Q12809 | CHO-hERG, FluxOR thallium flux, dofetilide IC70 present | activation (rescue from dofetilide block), less the hit threshold, % at 10 µM | hit rate 0.51% among 310,000 | AID 1511;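 active means activation above the mean of controls blocked by dofetilide plus 5 SD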;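 further: thallium influx through hERG after potassium depolarization seen as dye fluorescence rise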
KCNQ1 pot: human KCNQ1 channel potentiation or activation. hit rate 0.35% among 310,000. B-score at 10 µM. CHO-K1 KCNQ1, thallium flux FluxOR fluorescence; stronger effect = higher value. P51787;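 active means fluorescence ratio B-score, a plate-corrected score, at least three library SD, with initial intensity B-score within 5 SD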
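assay system = CHO-K1 cells stably expressing KCNQ1 | medium = assay buffer, equal DMSO in all wells | timing = 37 °C overnight plating, 90-min dark dye load, 20-min compound pretreatment | measured by = kinetic FluxOR thallium fluorescence, 10-s 1-Hz baseline, 110-s post-stimulus read | measure = fluorescence change relative to baseline, converted to B score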
Cl transport mod: modulators of human KCC2 chloride dependent transport. hit rate 2.2% among 190,000. KCC2 cells, thallium flux FluoZin-2 fluorescence. B-score of Tl+ flux slope (higher = more flux/activation; lower = inhibition) at 10 µM;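 active means thallium flux slope and its plate-corrected score both differing from the plate sample mean at a set confidence after two filtering rounds, in either direction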;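 further: slope of fluorescence scaled to starting intensity during 10 to 20 s after thallium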
KCNK3 block: human KCNK3 channel inhibition, primary screen; B-score at 10 µM; CHO-KCNK3 thallium flux, FluxOR fluorescence; stronger effect = lower value; O14649; hit rate 0.84% among 340,000; AID 602410;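 active means B-score under library mean minus 4 SD, starting fluorescence ratio at most library mean plus 5 SD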;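 further: more negative B-score means stronger inhibition of thallium flux through KCNK3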
KCNQ1 inh: human KCNQ1 channel inhibition | AID 2642 | hit rate 1.3% among 310,000 | P51787 | CHO-K1 KCNQ1, FluxOR thallium flux fluorescence; stronger effect = higher value | B-score at 10 µM;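 active means compounds whose thallium flux B-score, printed positive for inhibition, exceeds three library SD while starting fluorescence stays within three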;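 further: channel opened by potassium depolarization with thallium stimulus after 20 min compound exposure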
KCNK9 block: human KCNK9 channel inhibition. Q9NPC2. HEK293 KCNK9, FluxOR thallium flux fluorescence; stronger effect = lower value. B-score at 10 µM. hit rate 1.2% among 310,000. AID 488922;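 active means ratio B-score over 3 SD below the library mean, with starting fluorescence within 5 SD of its mean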;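 further: negative B-score means less thallium flux so channel inhibition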
KCC2 secondary: KCC2 (human) modulation, secondary assay; shares compounds with Cl transport mod; HEK293-KCC2, thallium flux, FluoZin2 fluorescence; stronger effect = higher value; normalised thallium flux (F/F0 slope) at 10 µM; hit rate 15% among 3,700; AID 1713;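 active means thallium flux slope above the same plate's solvent-only control mean plus 3 SD; inconclusive means the two replicate wells disagree; inactive means no significant difference from solvent-only control wells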
KCC2 bumet counter: bumetanide-insensitive thallium flux in KCC2 cells with ouabain, counter-screen; HEK293-KCC2 + bumetanide/ouabain, thallium flux FluoZin2; stronger effect = higher value; shares compounds with Cl transport mod; hit rate 49% among 3,700; normalized thallium flux at 10 µM;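 active means thallium entry rate above the same plate's blocked-transporter control wells by more than 3 SD; inconclusive means the two repeat wells disagree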;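 further: raw slope of fluorescence over initial fluorescence between 10 and 20 s after thallium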
KCC2 secondary2: KCC2 (human) modulation, second secondary assay. shares compounds with Cl transport mod. HEK293-KCC2, thallium flux FluoZin2 fluorescence; actives lie on both sides; F/F0 rise rate, 10–20 s post-thallium. normalized thallium flux at 10 µM. hit rate 23% among 3,700;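 active means thallium flux slope more than 3 SD above or below the plate's solvent-only control mean, mostly below; inconclusive means the two repeat wells disagreed; inactive means no significant shift from solvent-only controls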;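 further: raw slope with 0.1% DMSO as baseline and bumetanide as block control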
HEK counter1: acts in parental HEK cells, KCC2 counter-screen; shares compounds with Cl transport mod; HEK293 parental cells, thallium flux FluoZin2, ouabain; baseline-ratio fluorescence slope, 10–20 s after thallium; thallium flux rate (normalised fluorescence) at 10 µM; hit rate 46% among 3,700;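 active means thallium flux rate significantly above the same plate's solvent-only control wells, beyond their mean plus 3 SD; inconclusive means the two replicate wells gave conflicting results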
KCC2 retest ouab: modulates human KCC2 on retest with ouabain. raw Tl+ flux slope (below DMSO = inhibition, above = activation) at 10 µM. shares compounds with Cl transport mod. AID 1717. HEK293-KCC2, thallium flux FluoZin2 fluorescence; bidirectional: low = inhibitor, high = activator. hit rate 48% among 3,700;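 active means thallium flux slope beyond 3 SD from same-plate DMSO control mean in most replicates, usually higher, sometimes lower; inconclusive means repeat tests gave conflicting results; inactive means no significant difference from controls in most replicates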;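 further: slope of initial-normalized fluorescence between seconds 10 and 20 after thallium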
HEK293 Tl flux2: counter-screen for KCC2 modulators: effect in parental HEK293 cells | shares compounds with Cl transport mod | thallium flux FluoZin-2 fluorescence slope | thallium flux slope at 10 µM | hit rate 33% among 3,700 | AID 1718;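 active means thallium flux slope above the same plate's solvent-control mean plus 3 SD in both duplicate wells; inconclusive means duplicate wells that disagreed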;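 further: run without ouabain in cells lacking the KCC2 cotransporter; slope of fluorescence scaled to its starting value between 10 and 20 s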
* = called active by the depositor; i = inactive; ? = inconclusive; . = no result given. Only some compounds are listed: those with a hit (about 4.1% of all), similar ones and a draw of the others.

SMILES | hERG protect | KCNQ1 pot | Cl transport mod | KCNK3 block | KCNQ1 inh | KCNK9 block | KCC2 secondary | KCC2 bumet counter | KCC2 secondary2 | HEK counter1 | KCC2 retest ouab | HEK293 Tl flux2
CC(=O)c1cccc(NC(=O)COC(=O)COc2c(Cl)cc(Cl)c3ccc(C)nc23)c1 | -5 | i | 4.6* | i | i | i | 0.01 | 0.019* | 0.032 | 0.013* | 0.025 | 0.011*
O=C(Nc1ccc(Cl)c(Cl)c1)N(CCCN1CCOCC1)Cc1cccs1 | -25 | i | -3* | i | i | i | 0.0098 | 0.0063 | 0.033 | 0.007 | 0.021 | 0.011
Cc1ccc(Cn2c(SCC(=O)Nc3cc(C)on3)nc3ccccc3c2=O)cc1 | 0 | i | . | i | i | i | 0.0065 | 0.0054 | ? | 0.016* | 0.027* | 0.019*
NC(=S)NNC(=O)c1cccc(Cl)c1 | -9 | i | 5.6* | i | i | i | ? | ? | 0.032 | 0.01* | 0.019 | ?
CC(C)(C)c1ccc(-c2nnc(SCC(=O)Nc3sc4c(c3C#N)CCCC4)o2)cc1 | -5 | i | 0.15 | i | i | i | . | . | . | . | . | .
S=c1[nH]nc(-c2ccco2)n1/N=C/C=C/c1ccccc1 | -13 | i | 7* | i | i | i | 0.018 | 0.033* | 0.035 | 0.016* | 0.021 | 0.018*
CC(C)(C)c1ccc(C(=O)CC(=O)c2cc(Cl)ccc2O)cc1 | 7.7* | i | 4.4* | i | i | i | 0.0055 | 0.018* | 0.035 | 0.023* | 0.025* | 0.017*
O=C(NC(=S)Nc1cccc(F)c1)c1cccc([N+](=O)[O-])c1 | -6 | i | 151* | i | i | i | 0.031* | 0.15* | ? | 0.071* | 0.085* | 0.019*
Cc1[nH]c2ccccc2c1Cc1n[nH]c(=S)n1C | -5 | i | -6.4* | i | i | i | 0.0098 | 0.0059 | 0.024* | 0.0075 | 0.011* | 0.012
CCSc1nnc(NC(=O)CN2C(=O)C3CC=CCC3C2=O)s1 (stereo not drawn) | -8 | i | -0.44 | i | i | i | . | . | . | . | . | .
O=C(CN1C(=O)c2ccccc2C1=O)Nc1ccccc1F | -6 | i | 0.2 | i | i | i | . | . | . | . | . | .
Cc1ccc(OCC(=O)N2CCc3ccccc32)c([N+](=O)[O-])n1 | -13 | i | -0.33 | i | i | i | . | . | . | . | . | .
S=C1CSc2ccccc2N1 | -4 | i | 8.6* | i | i | i | 0.0066 | 0.016* | 0.033 | 0.014* | ? | 0.014*
O=C1NC2(CCCCCC2)C(=O)N1Cc1ccc(Cl)cc1Cl | -6 | i | . | i | i | i | . | . | . | . | . | .
COc1ccc(Cl)cc1NC(=O)CN(C)C1CCCCC1 | -9 | i | -0.26 | i | i | i | . | . | . | . | . | .
O=C(Nc1ccc2[nH]c(=S)sc2c1)Nc1ccccc1F | 11* | 15* | 23* | i | i | i | 0.0062 | 0.034* | ? | 0.019* | 0.033* | 0.021*
CSc1cc(-c2ccccc2)n(Cc2ccc(Cl)cc2Cl)c(=O)c1C#N | -9 | i | . | i | i | i | . | . | . | . | . | .
CCNc1oc(COc2cccc(C)c2)nc1C#N | -10 | i | -0.28 | i | i | i | . | . | . | . | . | .
C=CC(=O)Nc1sc2c(c1C(N)=O)CCCC2 | -11 | i | . | i | i | i | . | . | . | . | . | .
CCN(CC)S(=O)(=O)c1cccc(-c2nnc(SC(C)C(=O)NCCC3=CCCCC3)o2)c1 (stereo not drawn) | -9 | i | -2.4* | i | i | i | 0.0091 | 0.0047 | 0.034 | 0.0069 | 0.018 | 0.01
Cn1c(=O)c2c(nc(NCC3CCCO3)n2Cc2cccc(Br)c2)n(C)c1=O (stereo not drawn) | -15 | i | -7.6* | i | i | i | 0.011 | 0.0064 | 0.03 | 0.0071 | 0.02 | ?
O=C1C2Sc3[nH]c(=O)sc3C(c3ccccc3)C2C(=O)N1c1ccc(Cl)cc1 (stereo not drawn) | . | . | -9.8* | i | . | . | 0.0066 | 0.013* | 0.024* | 0.01* | 0.011* | 0.011
CS(=O)(=O)n1nc(-c2ccc(Cl)cc2)nc1N | -8 | i | 0.2 | i | i | i | . | . | . | . | . | .
O=c1cc(-c2c(F)c(F)c(F)c(F)c2F)oc2c(F)c(F)c(F)c(F)c12 | -35 | i | -2.7* | . | i | i | 0.0068 | ? | 0.031 | 0.0078 | 0.02 | 0.011
Cc1ccc2oc(-c3cccc(NC(=O)c4ccccn4)c3)nc2c1 | -5 | i | . | i | i | i | . | . | . | . | . | .
Cc1nn(CCc2nn[nH]n2)c2nc(C(F)(F)F)cc(C(F)(F)F)c12 | -5 | i | -0.095 | i | i | i | . | . | . | . | . | .
COc1ccc(CCN(C)C(=O)COc2ccc(C(=O)c3ccccc3)cc2)cc1OC | -10 | i | . | i | i | i | . | . | . | . | . | .
Cc1cccc(C)c1NC(=S)N=Nc1c(O)n(C)c2ccc(S(=O)(=O)N3CCOCC3)cc12 | -5 | i | 4.4* | i | i | i | 0.01 | 0.027* | 0.035 | 0.012* | 0.028 | 0.012*
COc1ccc(CN(CCCN2CCOCC2)C(=O)Nc2ccccc2)cc1OC | -11 | i | . | i | i | i | . | . | . | . | . | .
c1cncc(-c2cccnc2)c1 | -8 | i | . | i | i | i | . | . | . | . | . | .

Compound activity as filed in PubChem.
